# Laboratory results reported in the M2OR odorant receptor database.
# How the values were obtained:
# Conditions in all cases: stereoisomer not certain
# UniProt Q8VG27 = target: T1, UniProt Q8VG27
# T1 sequence (whole entry): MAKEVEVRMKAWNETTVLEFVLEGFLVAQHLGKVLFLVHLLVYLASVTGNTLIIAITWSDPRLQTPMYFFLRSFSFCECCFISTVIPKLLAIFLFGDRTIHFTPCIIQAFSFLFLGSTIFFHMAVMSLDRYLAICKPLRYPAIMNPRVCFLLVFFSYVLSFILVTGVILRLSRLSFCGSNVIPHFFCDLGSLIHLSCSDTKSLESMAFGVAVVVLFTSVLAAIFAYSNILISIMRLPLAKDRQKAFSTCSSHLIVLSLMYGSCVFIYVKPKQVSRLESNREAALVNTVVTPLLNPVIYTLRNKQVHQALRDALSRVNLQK
# Summary of the method: (§1)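 Each entry records the cell line, G-protein, co-transfected protein and tags used. Methods varied with the source, often transient luciferase assays in mammalian cell lines. A receptor–molecule pair is called responsive (active) if the original authors judged its signal statistically different from baseline and non-responsive (inactive) otherwise.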
# UniProt Q8VG49 = target: T2, UniProt Q8VG49
# T2 sequence (whole entry): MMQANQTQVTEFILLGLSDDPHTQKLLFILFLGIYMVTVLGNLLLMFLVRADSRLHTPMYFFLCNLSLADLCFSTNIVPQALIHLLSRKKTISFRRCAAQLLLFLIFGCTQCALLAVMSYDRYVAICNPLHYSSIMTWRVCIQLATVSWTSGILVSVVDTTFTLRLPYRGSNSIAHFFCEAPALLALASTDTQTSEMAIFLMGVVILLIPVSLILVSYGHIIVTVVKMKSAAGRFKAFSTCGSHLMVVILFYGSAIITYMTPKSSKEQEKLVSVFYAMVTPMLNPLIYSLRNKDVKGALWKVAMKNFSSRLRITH
# Summary of the method: as §1
# UniProt Q8VG53 = target: T3, UniProt Q8VG53
# T3 sequence (whole entry): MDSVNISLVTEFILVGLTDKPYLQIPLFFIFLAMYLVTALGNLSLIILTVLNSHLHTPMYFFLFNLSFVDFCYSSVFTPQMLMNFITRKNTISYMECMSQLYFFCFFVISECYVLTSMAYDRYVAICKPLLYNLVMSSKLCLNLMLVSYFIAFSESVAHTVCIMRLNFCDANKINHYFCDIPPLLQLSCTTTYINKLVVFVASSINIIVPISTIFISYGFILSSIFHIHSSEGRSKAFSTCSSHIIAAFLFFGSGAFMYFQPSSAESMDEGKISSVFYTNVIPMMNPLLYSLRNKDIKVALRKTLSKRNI
# Summary of the method: as §1
# UniProt Q8VG64 = target: T4, UniProt Q8VG64
# T4 sequence (whole entry): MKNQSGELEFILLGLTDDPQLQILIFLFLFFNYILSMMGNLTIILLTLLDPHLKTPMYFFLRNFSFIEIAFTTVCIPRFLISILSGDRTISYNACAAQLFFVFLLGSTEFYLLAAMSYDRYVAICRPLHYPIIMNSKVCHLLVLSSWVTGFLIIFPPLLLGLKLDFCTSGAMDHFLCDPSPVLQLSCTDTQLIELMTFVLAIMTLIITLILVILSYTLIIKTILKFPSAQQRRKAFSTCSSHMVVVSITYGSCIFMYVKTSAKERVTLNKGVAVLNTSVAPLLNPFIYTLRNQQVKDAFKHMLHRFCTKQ
# Summary of the method: as §1
# UniProt Q8VG77 = target: T5, UniProt Q8VG77
# T5 sequence (whole entry): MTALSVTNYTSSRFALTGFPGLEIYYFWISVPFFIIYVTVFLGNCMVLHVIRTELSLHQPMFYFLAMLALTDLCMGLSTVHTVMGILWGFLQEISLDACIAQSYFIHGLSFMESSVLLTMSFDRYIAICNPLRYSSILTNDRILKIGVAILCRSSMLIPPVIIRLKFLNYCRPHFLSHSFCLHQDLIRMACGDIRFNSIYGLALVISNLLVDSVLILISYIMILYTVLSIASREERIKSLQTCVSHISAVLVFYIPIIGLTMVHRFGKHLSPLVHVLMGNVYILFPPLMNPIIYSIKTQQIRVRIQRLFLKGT
# Summary of the method: as §1
# UniProt Q8VG96 = target: T6, UniProt Q8VG96
# T6 sequence (whole entry): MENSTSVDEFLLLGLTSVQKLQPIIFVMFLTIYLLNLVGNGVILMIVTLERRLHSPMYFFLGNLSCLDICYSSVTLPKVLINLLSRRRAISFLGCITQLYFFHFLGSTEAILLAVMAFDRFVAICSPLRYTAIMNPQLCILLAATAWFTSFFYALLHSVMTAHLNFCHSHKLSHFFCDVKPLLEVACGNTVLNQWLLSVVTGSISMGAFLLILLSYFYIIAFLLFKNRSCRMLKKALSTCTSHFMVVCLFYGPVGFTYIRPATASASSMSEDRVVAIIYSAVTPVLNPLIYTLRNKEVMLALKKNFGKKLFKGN
# Summary of the method: as §1
# UniProt Q8VGB9 = target: T7, UniProt Q8VGB9
# T7 sequence (whole entry): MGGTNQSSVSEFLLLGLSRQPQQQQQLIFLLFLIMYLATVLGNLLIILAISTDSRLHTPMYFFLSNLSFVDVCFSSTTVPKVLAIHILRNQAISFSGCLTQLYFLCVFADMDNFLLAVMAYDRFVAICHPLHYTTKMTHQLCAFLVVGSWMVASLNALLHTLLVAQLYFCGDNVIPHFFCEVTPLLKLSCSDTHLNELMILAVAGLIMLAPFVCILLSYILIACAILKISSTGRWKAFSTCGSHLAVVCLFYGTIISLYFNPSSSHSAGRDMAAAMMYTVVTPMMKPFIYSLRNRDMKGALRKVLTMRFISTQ
# Summary of the method: as §1
# UniProt Q8VGC6 = target: T8, UniProt Q8VGC6
# T8 sequence (whole entry): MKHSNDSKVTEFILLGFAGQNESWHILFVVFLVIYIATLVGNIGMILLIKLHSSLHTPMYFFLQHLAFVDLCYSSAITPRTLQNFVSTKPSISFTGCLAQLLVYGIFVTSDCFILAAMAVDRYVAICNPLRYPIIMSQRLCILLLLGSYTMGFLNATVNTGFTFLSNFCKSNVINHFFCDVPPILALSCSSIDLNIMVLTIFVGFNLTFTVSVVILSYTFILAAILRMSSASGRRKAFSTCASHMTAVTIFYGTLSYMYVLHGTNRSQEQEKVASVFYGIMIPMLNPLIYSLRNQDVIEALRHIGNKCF
# Summary of the method: as §1
# UniProt Q8VGD7 = target: T9, UniProt Q8VGD7
# T9 sequence (whole entry): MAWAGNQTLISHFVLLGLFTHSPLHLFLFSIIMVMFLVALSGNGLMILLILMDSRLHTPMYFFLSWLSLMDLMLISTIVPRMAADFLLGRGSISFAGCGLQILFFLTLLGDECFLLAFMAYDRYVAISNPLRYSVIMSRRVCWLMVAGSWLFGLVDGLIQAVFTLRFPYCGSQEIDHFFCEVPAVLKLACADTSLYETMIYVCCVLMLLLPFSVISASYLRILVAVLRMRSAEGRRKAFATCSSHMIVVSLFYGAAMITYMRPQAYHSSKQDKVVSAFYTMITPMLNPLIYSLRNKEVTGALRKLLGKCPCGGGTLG
# Summary of the method: as §1
# UniProt Q8VGH1 = target: T10, UniProt Q8VGH1
# T10 sequence (whole entry): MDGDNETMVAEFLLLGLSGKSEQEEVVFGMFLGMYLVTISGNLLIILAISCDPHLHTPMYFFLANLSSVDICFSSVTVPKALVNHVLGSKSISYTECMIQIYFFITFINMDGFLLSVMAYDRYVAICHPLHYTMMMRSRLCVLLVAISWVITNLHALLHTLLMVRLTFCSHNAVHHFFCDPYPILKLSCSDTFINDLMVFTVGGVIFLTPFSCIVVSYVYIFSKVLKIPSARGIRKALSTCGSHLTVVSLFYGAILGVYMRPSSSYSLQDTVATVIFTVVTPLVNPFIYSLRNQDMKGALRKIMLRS
# Summary of the method: as §1
# UniProt Q8VGJ1 = target: T11, UniProt Q8VGJ1
# T11 sequence (whole entry): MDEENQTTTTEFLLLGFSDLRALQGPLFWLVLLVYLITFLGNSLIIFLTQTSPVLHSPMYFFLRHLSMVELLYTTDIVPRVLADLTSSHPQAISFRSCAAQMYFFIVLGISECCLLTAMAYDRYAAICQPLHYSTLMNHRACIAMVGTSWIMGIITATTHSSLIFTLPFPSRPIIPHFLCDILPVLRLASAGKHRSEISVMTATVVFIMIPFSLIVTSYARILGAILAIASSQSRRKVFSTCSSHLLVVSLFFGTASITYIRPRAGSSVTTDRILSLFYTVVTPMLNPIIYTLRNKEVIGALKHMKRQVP
# Summary of the method: as §1
# UniProt Q8VGJ3 = target: T12, UniProt Q8VGJ3
# T12 sequence (whole entry): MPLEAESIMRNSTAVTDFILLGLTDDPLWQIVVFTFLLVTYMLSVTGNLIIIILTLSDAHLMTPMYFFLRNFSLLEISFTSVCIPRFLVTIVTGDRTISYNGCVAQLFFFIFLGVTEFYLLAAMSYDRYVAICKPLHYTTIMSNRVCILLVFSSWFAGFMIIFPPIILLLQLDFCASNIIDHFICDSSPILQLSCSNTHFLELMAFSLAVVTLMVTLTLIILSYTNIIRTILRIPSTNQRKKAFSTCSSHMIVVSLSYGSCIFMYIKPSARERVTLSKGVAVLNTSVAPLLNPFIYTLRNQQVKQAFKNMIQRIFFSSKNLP
# Summary of the method: as §1
# UniProt Q8VGJ5 = target: T13, UniProt Q8VGJ5
# T13 sequence (whole entry): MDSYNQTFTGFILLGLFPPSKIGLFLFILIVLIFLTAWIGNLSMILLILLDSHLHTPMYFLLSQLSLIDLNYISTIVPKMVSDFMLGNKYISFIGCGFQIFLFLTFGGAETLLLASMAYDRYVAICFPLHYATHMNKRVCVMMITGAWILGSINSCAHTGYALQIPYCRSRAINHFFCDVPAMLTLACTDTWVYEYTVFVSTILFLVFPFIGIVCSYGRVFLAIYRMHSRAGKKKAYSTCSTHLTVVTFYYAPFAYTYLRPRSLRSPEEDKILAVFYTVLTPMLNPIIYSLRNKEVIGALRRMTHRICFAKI
# Summary of the method: as §1
# UniProt Q8VGL0 = target: T14, UniProt Q8VGL0
# T14 sequence (whole entry): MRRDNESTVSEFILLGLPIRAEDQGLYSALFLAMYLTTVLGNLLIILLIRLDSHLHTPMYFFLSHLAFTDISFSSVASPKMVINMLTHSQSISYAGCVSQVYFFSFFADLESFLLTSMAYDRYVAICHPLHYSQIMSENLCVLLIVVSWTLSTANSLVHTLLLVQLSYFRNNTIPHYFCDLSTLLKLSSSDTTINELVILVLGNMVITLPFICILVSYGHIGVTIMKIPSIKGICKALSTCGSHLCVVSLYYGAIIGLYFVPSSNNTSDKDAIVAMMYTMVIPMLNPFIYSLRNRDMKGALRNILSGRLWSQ
# Summary of the method: as §1
# UniProt Q8VGL7 = target: T15, UniProt Q8VGL7
# T15 sequence (whole entry): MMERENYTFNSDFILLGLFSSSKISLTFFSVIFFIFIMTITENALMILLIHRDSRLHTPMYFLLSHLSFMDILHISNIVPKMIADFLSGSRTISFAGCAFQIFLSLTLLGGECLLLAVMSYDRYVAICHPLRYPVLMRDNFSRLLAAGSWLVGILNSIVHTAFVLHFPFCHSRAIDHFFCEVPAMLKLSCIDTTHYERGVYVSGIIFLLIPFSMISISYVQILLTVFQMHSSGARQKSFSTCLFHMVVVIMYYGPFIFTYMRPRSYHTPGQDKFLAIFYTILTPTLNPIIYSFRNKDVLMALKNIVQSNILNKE
# Summary of the method: as §1
# UniProt Q8VG28 = target: UniProt Q8VG28
# Summary of the method: as §1
# UniProt Q8VG28, sequence (Q8VG28 as listed by the source): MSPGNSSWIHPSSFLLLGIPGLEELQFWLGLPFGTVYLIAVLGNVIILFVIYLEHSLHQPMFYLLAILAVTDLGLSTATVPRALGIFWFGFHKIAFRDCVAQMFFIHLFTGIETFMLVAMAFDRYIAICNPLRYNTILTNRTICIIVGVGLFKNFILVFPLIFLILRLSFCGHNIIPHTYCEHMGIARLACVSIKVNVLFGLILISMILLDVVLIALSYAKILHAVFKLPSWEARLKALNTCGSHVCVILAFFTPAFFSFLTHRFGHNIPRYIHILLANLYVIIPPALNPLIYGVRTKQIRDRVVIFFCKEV
Structure (SMILES),odorant receptor agonist call (UniProt Q8VG27),odorant receptor agonist call (UniProt Q8VG49),odorant receptor agonist call (UniProt Q8VG53),odorant receptor agonist call (UniProt Q8VG64),odorant receptor agonist call (UniProt Q8VG77),odorant receptor agonist call (UniProt Q8VG96),odorant receptor agonist call (UniProt Q8VGB9),odorant receptor agonist call (UniProt Q8VGC6),odorant receptor agonist call (UniProt Q8VGD7),odorant receptor agonist call (UniProt Q8VGH1),odorant receptor agonist call (UniProt Q8VGJ1),odorant receptor agonist call (UniProt Q8VGJ3),odorant receptor agonist call (UniProt Q8VGJ5),odorant receptor agonist call (UniProt Q8VGL0),odorant receptor agonist call (UniProt Q8VGL7),odorant receptor agonist call (UniProt Q8VG28)
CCOC(=O)C(C)C,inactive,inactive,inactive,inactive,inactive,inactive,inactive,inactive,inactive,inactive,inactive,inactive,active,inactive,active,
CCCC(=O)C(C)=O,inactive,inactive,inactive,inactive,inactive,inactive,inactive,inactive,inactive,inactive,inactive,inactive,inactive,inactive,inactive,
CC12CCC(CC1=O)C2(C)C (configuration not stated),inactive,inactive,inactive,inactive,inactive,inactive,inactive,inactive,active,inactive,inactive,inactive,inactive,active,inactive,
CC(C)=CCCC(C)=CCO,inactive,inactive,inactive,inactive,inactive,inactive,inactive,active,inactive,inactive,inactive,inactive,inactive,inactive,inactive,
COc1cc(C(=O)O)ccc1O,active,inactive,inactive,inactive,inactive,inactive,inactive,inactive,inactive,inactive,inactive,inactive,inactive,inactive,inactive,
CCCCCCCCCC(=O)[O-].[H+],active,active,inactive,inactive,inactive,inactive,inactive,active,inactive,inactive,inactive,inactive,inactive,inactive,inactive,active
CC(C)=CCCC(C)CCO (configuration not stated),inactive,inactive,inactive,inactive,inactive,inactive,inactive,active,inactive,inactive,inactive,inactive,inactive,active,inactive,
CC(=O)OCc1ccccc1,inactive,inactive,inactive,inactive,inactive,inactive,inactive,active,inactive,inactive,inactive,inactive,active,inactive,inactive,
CCCCCCCCCO,inactive,inactive,inactive,inactive,inactive,inactive,inactive,active,inactive,inactive,inactive,inactive,inactive,inactive,inactive,inactive
